Measured values published in ChEMBL document CHEMBL1131024, “N-Arylalkyl pseudopeptide inhibitors of farnesyltransferase” (J Med Chem, 1998).
In brackets after ≈: the same amount, converted by molar mass.

Key:
[1] = target: Protein farnesyltransferase (Homo sapiens, UniProt P49354+P49356); assay: Inhibition of [3H]FPP incorporation into recombinant human Ha-Ras by Farnesyltransferase; type: protein-complex assay
Outline: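 FTase, either purified from bovine brain or homogeneous human recombinant, transferred [³H]FPP onto recombinant Ha-Ras. Total protein was acid-precipitated and protein-bound FPP was counted by scintillation. IC50 is the concentration inhibiting 50% of [³H]FPP incorporation.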

[2] = target: Geranylgeranyl transferase type I (Bos taurus, UniProt P29702+Q5EAD5); assay: Inhibition of bovine Geranylgeranyl transferase type I; type: protein-complex assay
[3] = test system: NIH3T3; assay: Highest nontoxic concentration in NIH3T3 cells by MTT staining; type: functional, Mus musculus
Outline: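 NIH 3T3 cells were exposed to compound for 48 h, and viability was read by MTT staining. The endpoint is the highest concentration the cells tolerated.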

[4] = target: Protein farnesyltransferase (Mus musculus, UniProt Q61239+Q8K2I1); assay: Inhibition of post-translational processing of v-Ras protein in NIH3T3 cells; type: functional, cell-based
Outline: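 v-ras-transformed NIH 3T3 cells were incubated 24 h with compound or solvent control and labeled with [³⁵S]methionine over the final 20 h. Processed (farnesylated) Ras was resolved by SDS-PAGE. Lovastatin at 15 µM served as positive control.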

[5] = test system: Rat1; assay: Inhibition of colony formation in Rat 1-v-ras-transformed cells in soft agar; type: functional
Outline: (§1)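 Rat1 cells transformed by v-ras or v-raf were grown in soft agar for about 2 weeks, fed twice weekly. MIC is the minimum concentration reducing colony size and number relative to vehicle-treated controls.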

[6] = test system: Rat1; assay: Inhibition of colony formation in Rat 1-v-raf-transformed cells in soft agar; type: functional; outline: as §1
[7] = target: T1, Protein farnesyltransferase (Bos taurus, UniProt P29702+P49355); assay: Inhibition of bovine brain Farnesyltransferase at 1 nM
Outline: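 Bovine brain FTase at approximately 1 nM transferred [³H]FPP onto recombinant human Ha-Ras. Acid-precipitated protein-bound label was counted by scintillation. IC50 is the concentration giving 50% inhibition of incorporation.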

[8] = target: T1, Protein farnesyltransferase; assay: Inhibition of bovine brain Farnesyltransferase at 10 pM; conditions: in the assay text read “at approximately 1 nM” for “at 10 pM”

CC[C@@H](C)[C@@H](CN(C)[C@@H](Cc1ccccc1)C(=O)N[C@@H](CCO)C(=O)O)NC[C@@H](N)CS
IC50 [1]: 1.6 µM

CCC[C@@H](C(=O)N[C@@H](CCO)C(=O)O)N(C)C[C@@H](NC[C@@H](N)CS)[C@H](C)CC
IC50 [1]: 0.021 µM | IC50 [2]: 43 µM

CC[C@@H](C)[C@@H](CN[C@@H](Cc1ccccc1)C(=O)N[C@@H](CCSC)C(=O)O)NC[C@@H](N)CS
IC50 [1]: 0.0048 µM | IC50 [2]: 5.75 µM

CC[C@@H](C)[C@@H](CN(Cc1ccccc1)[C@@H](Cc1ccccc1)C(=O)N[C@@H](CCSC)C(=O)O)NC[C@@H](N)CS
IC50 [1]: 1.4 µM

CC[C@@H](C)[C@@H](CN(C)[C@@H](Cc1ccccc1)C(=O)N[C@@H](CCSC)C(=O)O)NC[C@@H](N)CS
IC50 [1]: 0.042 µM

CC[C@@H](C)[C@@H](CN(CC(=O)N[C@@H](CCSC)C(=O)O)Cc1ccccc1)NC[C@@H](N)CS
IC50 [1]: 0.0012 µM | IC50 [2]: 0.45 µM

CC[C@@H](C)[C@@H](C(=O)N[C@H]1CCOC1=O)N(C)C[C@@H](NC[C@@H](N)CS)[C@H](C)CC
CTE [3]: 500 µM | IC50 [4]: 25 µM | MIC [5]: 500 µM (≈ 208 µg/mL)

CC[C@@H](C)[C@@H](CN(CC(=O)N[C@@H](CCO)C(=O)O)Cc1cccc2ccccc12)NC[C@@H](N)CS
IC50 [1]: 0.000123 µM | IC50 [2]: 0.01 µM

CC[C@@H](C)[C@@H](CN(CC(=O)N[C@@H](CCSC)C(=O)OC)Cc1cccc2ccccc12)NC[C@@H](N)CS
CTE [3]: 5 µM | IC50 [4]: 0.5 µM | MIC [5]: 2.5 µM (≈ 1.37 µg/mL) | MIC [6]: > 5 µM

CC[C@@H](C)[C@@H](CN[C@@H](Cc1ccccc1)C(=O)N[C@@H](CCO)C(=O)O)NC[C@@H](N)CS
IC50 [2]: 10 µM | IC50 [7]: 0.026 µM

CCC[C@H](NC[C@@H](NC[C@@H](N)CS)[C@H](C)CC)C(=O)N[C@@H](CCO)C(=O)O
IC50 [2]: 10 µM | IC50 [8]: 0.027 µM

CC[C@@H](C)[C@@H](CN(C)CC(=O)N[C@@H](CCO)C(=O)O)NC[C@@H](N)CS
IC50 [2]: 10 µM | IC50 [8]: 0.083 µM

CC[C@@H](C)[C@@H](CN(C)[C@H](C(=O)N[C@@H](CCSC)C(=O)O)[C@@H](C)CC)NC[C@@H](N)CS
IC50 [1]: 0.025 µM | IC50 [2]: 4.7 µM

CC[C@@H](C)[C@@H](CN[C@H](C(=O)N[C@@H](CCSC)C(=O)O)[C@@H](C)CC)NC[C@@H](N)CS
IC50 [1]: 0.03 µM

CC[C@@H](C)[C@H](NC[C@@H](NC[C@@H](N)CS)[C@H](C)CC)C(=O)N[C@H]1CCOC1=O
CTE [3]: >1000 µM | IC50 [4]: 100 µM | MIC [5]: 1000 µM (≈ 403 µg/mL) | MIC [6]: > 1000 µM

CC[C@@H](C)[C@@H](CN(CC(=O)N[C@@H](CCSC)C(=O)O)Cc1ccccc1)NCCCS
IC50 [1]: 0.0022 µM | IC50 [2]: 39 µM

CC[C@H](C)[C@H](NC[C@@H](NC[C@@H](N)CS)[C@@H](C)CC)C(=O)N[C@@H](CCO)C(=O)O
IC50 [1]: 0.02 µM

CCC(C)[C@@H](CN(CC(=O)N[C@@H](CCSC)C(=O)OC)Cc1ccccc1)NC[C@@H](N)CS (stereo partly specified)
CTE [3]: 10 µM | IC50 [4]: 0.1 µM
